High-throughput results: PubChem, SRMLSC
HCT116 PTEN-null: PTEN-deleted cell growth suppression | HCT116 PTEN-null viability, CellTiter-Glo, 60 h; hits give low values | viability, % at 10 µM | hit rate 1.2% among 140,000 | AID 827;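 active means viability at or below a set limit, 4 SD under the median of all tested compounds, cut at about 3.7% in these data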;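 further: PTEN knockout HCT116 line with beta catenin targeted HCT116 as companion control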
HUVEC inhibit: human endothelial cell proliferation inhibition; hit rate 1.1% among 86,000; viability, % at 10 µM (by protocol); HUVEC proliferation, CellTiter-Glo luminescence, 72 h; hits give low values;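 active means viability at or below 30%; inactive means viability above 30%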;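 further: 100% = median luminescence of DMSO-only cell control wells on each plate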
Lung fibro prol: blocks proliferation of human lung fibroblasts; LL 47 human lung fibroblast viability, ATP luminescence; hits give low values; viability, % at 10 µM; hit rate 1.1% among 85,000; AID 719;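 active means viability at or below 50% in the single dose screen; inactive means viability above 50%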;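 further: compound exposure lasted 72 h before the ATP readout; 100% = median luminescence of untreated cell-only wells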
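Material: human lung fibroblast line LL 47, low passage; Evaluation: viability percentage against median untreated-cell control; Buffer or medium: 15% FBS in IMEM; Incubation: 72 h compound exposure at 37 °C after overnight plating; Dosing: 0.1% DMSO in all compound wells; Measured by: CellTiter-Glo luminescence.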
HCT116 bCat-KO: beta-catenin-lacking colon tumor cell growth suppression | hit rate 1.5% among 140,000 | HCT116 beta-catenin knockout viability, CellTiter-Glo, 60 h; hits give low values | viability, % at 10 µM;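 active means viability at or under a set limit, the compound median less 4 SD, cut at about 6% in these data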;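 further: 0% = Hyamine 1622 control at 20 µM and 100% = untreated cell control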
H69AR growth 86K: blocks growth of human H69AR lung tumor cells | AID 598 | hit rate 6% among 85,000 | viability, % at 10 µM | H69AR lung tumor viability, ATP luminescence, 72 h; hits give low values;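 active means viability at or below 40%; inactive means viability above 40%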;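 further: multidrug resistant small cell line overexpressing MRP-1 efflux transporter; 100% = mean luminescence of untreated control wells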
An asterisk follows results filed as active; x = no result shown. Only a selection was taken, and hits are over-represented in it overall.

SMILES | HCT116 PTEN-null | HUVEC inhibit | Lung fibro prol | HCT116 bCat-KO | H69AR growth 86K
CC(C)NCCCCOc1ccccc1-c1ccccc1 | 76.0 | x | x | 78.8 | x
COc1ccc2cc(CN(CCc3ccccc3)Cc3nnnn3CC3CCCO3)c(=O)[nH]c2c1 (stereo not drawn) | 77.9 | 96.0 | 96.8 | 80.0 | 61.0
Cc1ccc(NC(=O)c2ccc(COc3ccc4c(c3)CCC4)cc2)c(C)c1 | 94.1 | x | x | 81.0 | x
O=C(CSc1nnc(-c2cccs2)n1-c1ccccc1)N1CCc2ccccc21 | x | 94.8 | x | x | 16.2*
CCOc1ccc(NC(=O)c2oc3ccccc3c2NC(=O)C2CC2)cc1 | x | 78.7 | 90.7 | x | 85.4
COc1ccc([N+](=O)[O-])cc1NC(=O)c1cn(-c2ccc(Cl)cc2)c(=O)c2ccccc12 | 81.6 | x | x | 80.4 | x
O=C(c1ccc(COc2c(F)c(F)c(F)c(F)c2F)o1)N1CCN(Cc2ccc3c(c2)OCO3)CC1 | 76.2 | 94.3 | 92.9 | 85.3 | 28.3*
O=C(NC1CCCC1)c1ccc(CNc2c(N3CCOCC3)c(=O)c2=O)cc1 | 91.5 | x | x | 80.6 | x
COc1cc(NC(=O)CC2NCCNC2=O)cc(OC)c1 (stereo not drawn) | 107.2 | x | x | 100.8 | x
COc1ccc(OC)c(-c2cc(C(=O)Nc3cccc(Cl)c3)no2)c1 | 84.4 | 82.1 | 93.7 | 84.3 | 33.9*
Cc1ccc(Sc2nc([N+](=O)[O-])nn2C)cc1 | 97.7 | x | x | 96.8 | x
Cc1cc(C)nc(N2CCC(C(=O)Nc3cccc(C(F)(F)F)c3)CC2)n1 | 73.9 | 116.8 | 98.9 | 59.4 | 88.2
CCN(CC)CCNC(=O)c1nn(-c2ccc(C)cc2)c(=O)c2c1c1ccccc1n2C | 6.5 | 19.8* | 54.3 | 7.4 | 63.6
Cn1cc(SCC(=O)Nc2nc3ccccc3s2)c2ccccc21 | 75.6 | 10.5* | 97.1 | 85.1 | 71.3
CCCc1nn(C)c(C(=O)Nc2ccccc2)c1Cl | 100.8 | x | x | 97.2 | x
COc1ccc(C2C(C#N)=C(N)N(c3cccnc3)C3=C2C(=O)CC(C)(C)C3)cc1OC (stereo not drawn) | 87.5 | x | x | 83.9 | x
CC(C)CCNC(=O)CNC(=S)N(Cc1ccccc1)Cc1cccnc1 | 93.2 | x | x | 86.5 | x
O=C(c1ccco1)N1CCN(CC(O)Cn2c3ccccc3c3ccccc32)CC1 (stereo not drawn) | 105.5 | 84.7 | 94.3 | 100.5 | 58.7
O=C(CC(Nc1ccc(F)cc1)c1ccccc1)c1ccccc1 (stereo not drawn) | 3.4* | x | x | 7.8 | x
CCC1CCC2(CC1)NC(=O)N(CC(=O)c1c(C)[nH]c3ccccc13)C2=O (stereo not drawn) | 85.1 | x | x | 90.5 | x
O=C1OC(c2ccc(Cl)cc2)/C(=C(/O)c2ccccc2)C1=O (stereo not drawn) | 96.8 | 113.7 | 110.3 | 95.0 | 96.9
Cc1noc(C)c1C(=O)Nc1nc(C23CC4CC(CC(C4)C2)C3)cs1 | 74.9 | 85.3 | 98.6 | 67.2 | 100.8
O=C(CSc1nc2[nH]ncc2c(=O)n1-c1ccccc1)c1ccc2c(c1)OCCO2 | 71.1 | 55.5 | 89.4 | 71.9 | 16.8*
O=C(Nc1ccc(N2CCN(C(=O)c3ccco3)CC2)cc1)c1cccc(F)c1 | 50.2 | 82.1 | 98.9 | 54.2 | 30.3*
CC(OCCN1CCCC1)(c1ccc(F)cc1)c1ccc(F)cc1 | 51.9 | x | x | 51.5 | x
SMILES | HCT116 PTEN-null | HUVEC inhibit | Lung fibro prol | HCT116 bCat-KO | H69AR growth 86K
CCOc1ccc(S(=O)(=O)N(CC)CC)cc1NS(=O)(=O)c1ccc(F)c(F)c1F | 87.9 | x | x | 90.4 | x
COc1ccc2[nH]c3nc(SCc4nnc(-c5ccc(C)cc5)o4)nnc3c2c1 | 52.4 | 54.4 | 68.3 | 64.3 | 18.3*
Cc1cc2c(cc1C)CSC(c1ccccc1O)SC2 | 75.6 | 34.4 | 71.2 | 98.5 | 57.6
O=C(NC(CSCc1ccccc1)C(=O)N/N=C/c1ccc(O)cc1O)c1ccc([N+](=O)[O-])cc1 (stereo not drawn) | 3.0* | 7.6* | 25* | 2.9* | 30*
COc1cc2cc(CN(Cc3ccc4c(c3)OCO4)C(=O)c3ccco3)c(=O)[nH]c2cc1OC | x | 86.9 | 100.0 | x | 52.0
CC[n+]1c(/C=C/c2ccc(N(C)C)cc2)ccc2ccccc21 | 2.1* | x | x | 3.4* | x
O=C(NCc1ccco1)Nc1ccc(Br)cc1 | 93.0 | 94.9 | 98.3 | 97.4 | 91.3
CCOC(=O)C1CCN(Cc2ccc(O)c3ncccc23)CC1 | 1.9* | 80.1 | 78.8 | 3.0* | 1.1*
COc1ccc(C(=O)C(CN2CCCC2)c2ccccc2)cc1 (stereo not drawn) | 1.1* | 47.6 | 10.4* | 2.2* | 1.2*
CCCCS(=O)(=O)/C=C\C1C2C=CC(C2)C1S(=O)(=O)CCCC (stereo not drawn) | 97.2 | 102.2 | 94.5 | 90.8 | 83.5
COc1cc([C@H]2c3[nH]c4ccccc4c3C[C@H]3C(=O)N4[C@@H](c5cc(OC)c(OC)c(OC)c5)c5[nH]c6ccccc6c5C[C@H]4C(=O)N23)cc(OC)c1OC | 1.8* | x | x | 3.0* | x
Cn1c(=O)c2c(nc(Br)n2CC(=O)C23CC4CC(CC(C4)C2)C3)n(C)c1=O | 75.5 | 81.8 | 97.8 | 68.6 | 32.3*
CCOc1ccc(-n2c(SCC(=O)Nc3cc(C)on3)nnc2-c2c[nH]c3ccccc23)cc1 | 86.4 | 59.5 | 90.3 | 91.2 | 27.3*
CCn1cc([N+](=O)[O-])c(C(=O)Nc2nc(-c3ccc(C)cc3)c(C)s2)n1 | 3.3* | x | x | 6.4 | x
CCCCOc1ccc(-c2nc(SCC(N)=O)n[nH]2)cc1 | 98.4 | 97.8 | 111.3 | 98.8 | 88.6
COc1ccc(CCN=C(N)NS(=O)(=O)c2ccc3ccccc3c2)cc1 | 68.4 | x | x | 76.5 | x
Cc1ccc(N=C(NOCc2ccc(Cl)cc2Cl)c2nonc2N)c(C)c1 | 53.6 | 91.8 | 82.9 | 42.4 | 65.8
COc1ccc(NS(=O)(=O)c2cccc(NC(=O)CCS(=O)(=O)c3ccccc3)c2)cc1 | 84.0 | x | x | 86.9 | x
CCn1c(=O)c(C(=O)Nc2nc3ccccc3[nH]2)c(O)c2ccccc21 | 75.6 | x | x | 78.6 | x
CCN(CC)S(=O)(=O)c1ccc(C(=O)NNC(=O)C2CCN(S(=O)(=O)c3ccc(Cl)cc3)CC2)cc1 | 87.5 | x | x | 89.6 | x
CCOC(=O)c1cccc(Nc2ncnc3ccc(C)cc23)c1 | 46.2 | 83.6 | 89.7 | 42.5 | 21.5*
COc1ccccc1N1CCN(C2CCN(C(=O)c3cccs3)CC2)CC1 | 90.7 | 92.7 | 101.6 | 84.8 | 91.5
COc1cc2c(cc1NC(=O)c1cccnc1)oc1ccccc12 | 85.4 | 64.0 | 84.5 | 87.9 | 35.1*
CCOC(=O)c1cc(-c2ccncc2)nc2c1c(C)nn2C | 47.5 | 45.5 | 57.1 | 43.5 | 33.1*
CC(C)SC1=NC(C)(C)C=C(/C=C/c2c(Cl)cccc2Cl)N1 | 13.9 | 54.3 | 83.7 | 14.3 | 40.4
SMILES | HCT116 PTEN-null | HUVEC inhibit | Lung fibro prol | HCT116 bCat-KO | H69AR growth 86K
CSc1nsc(SCc2ccc(F)cc2)n1 | 110.3 | 109.9 | x | 96.9 | 30.3*
CC1(C)Cc2nc3sc4c(=O)n(CC(=O)NCc5ccco5)cnc4c3cc2CO1 | 40.1 | 67.6 | 83.0 | 42.5 | 21.7*
CCOC(=O)C(C)(C)N(Cc1cccc(C)c1)S(=O)(=O)c1ccc(Cl)c([N+](=O)[O-])c1 | 3.3* | x | x | 1.7* | x
CCOc1cc(C)c(Cl)cc1S(=O)(=O)n1cnc2ccccc21 | 87.7 | 76.5 | 97.1 | 98.4 | 38.5*
CC(C)OP(=O)(OC(C)C)C(NC(=O)c1ccc(Br)cc1)c1ccccc1 (stereo not drawn) | 51.5 | 77.7 | 94.4 | 68.3 | 28.3*
N=c1c(-c2nc3ccccc3[nH]2)cc(C(=O)c2ccco2)nn1-c1ccccc1 | 59.8 | x | x | 57.4 | x
